Measured values published in ChEMBL document CHEMBL4364256, “Design, synthesis and biological evaluation of antimicrobial diarylimine and -amine compounds targeting the interaction between the bacterial NusB and NusE proteins” (Eur J Med Chem, 2019).
Values after ≈ are worked out from the molar mass of the structure shown. Active and inactive are the calls of the source. No cut-off for these calls is given here.

Tests used:
[1] = test system: Bacillus subtilis; assay: Inhibition of N-terminal LgBiT-fused Bacillus subtilis NusB expressed in Escherichia coli BL21(DE3)pLysS interaction with C- terminal SmBiT-fused Bacillus subtilis NusE expressed in Escherichia coli BL21(DE3)pLysS at 100 uM preincubated for 10 mins followed by NusE addition and measured after 10 mins by nano-glo luciferase assay relative to control
Method in brief: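 NusB and NusE were mixed 1:1 at 1 µM in PBS, with compound at 100 µM. The read-out was percent inhibition of the NusB-NusE interaction.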

[2] = test system: Bacteria; assay: Binding affinity to bacterial NusB assessed as change in chiral structure at 2 ug/ml by circular dichroism spectroscopic analysis
Method in brief: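 Circular dichroism spectra were recorded on NusB at 2.0 µg/mL in neutral phosphate buffer, alone and after mixing with compound at a 1:1 ratio. Binding was read as a change in the spectrum.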

[3] = test system: Enterococcus faecium; assay: Antimicrobial activity against Enterococcus faecium ATCC 19433 incubated for 20 hrs by microdilution method; assay type: functional; details: ATCC 19433, 20 h
Method in brief: (§1)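 Broth microdilution MIC testing done following CLSI guidelines.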

[4] = test system: Streptococcus pneumoniae; assay: Antimicrobial activity against Streptococcus pneumoniae ATCC 49619 incubated for 20 hrs by microdilution method; assay type: functional; details: ATCC 49619, 20 h; method in brief: as §1
[5] = test system: Acinetobacter baumannii; assay: Antimicrobial activity against Acinetobacter baumannii ATCC 19606 incubated for 20 hrs by microdilution method; assay type: functional; details: ATCC 19606 = CIP 70.34 = JCM 6841, 20 h; method in brief: as §1
[6] = test system: Pseudomonas aeruginosa; assay: Antimicrobial activity against Pseudomonas aeruginosa ATCC 27853 incubated for 20 hrs by microdilution method; assay type: functional; details: ATCC 27853, 20 h; method in brief: as §1
[7] = test system: Staphylococcus aureus; assay: microbe, parasite or virus in culture; details: ATCC 25923, 20 h
[8] = test system: Staphylococcus aureus; assay: microbe, parasite or virus in culture; details: ATCC 29213, 20 h
[9] = microbe, parasite or virus in culture; details: Enterobacter cloacae, ATCC 13047, 20 h
[10] = test system: Staphylococcus aureus; assay: Antimicrobial activity against Staphylococcus aureus ATCC BAA43 incubated for 20 hrs by microdilution method; assay type: functional; details: ATCC BAA43, 20 h
Method in brief: (§2)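 MIC determined by microdilution following Clinical & Laboratory Standards Institute (CLSI) guidelines, read in µg/mL, against a panel of hospital- and community-acquired MRSA strains.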

[11] = test system: Enterococcus casseliflavus; assay: Antimicrobial activity against Enterococcus casseliflavus ATCC 25788 incubated for 20 hrs by microdilution method; assay type: functional; details: ATCC 25788, 20 h; method in brief: as §1
[12] = test system: Staphylococcus epidermidis; assay: Antimicrobial activity against Staphylococcus epidermidis ATCC 12228 incubated for 20 hrs by microdilution method; assay type: functional; details: ATCC 12228, 20 h; method in brief: as §1
[13] = Antimicrobial activity against Staphylococcus saprophyticus ATCC 15305 incubated for 20 hrs by microdilution method; assay type: functional, Staphylococcus saprophyticus subsp. saprophyticus; details: ATCC 15305, 20 h; method in brief: as §1
[14] = test system: Streptococcus pyogenes; assay: Antimicrobial activity against Streptococcus pyogenes ATCC 19615 incubated for 20 hrs by microdilution method; assay type: functional; details: ATCC 19615, 20 h; method in brief: as §1
[15] = test system: Streptococcus agalactiae; assay: Antimicrobial activity against Streptococcus agalactiae ATCC 12386 incubated for 20 hrs by microdilution method; assay type: functional; details: ATCC 12386, 20 h; method in brief: as §1
[16] = test system: Staphylococcus aureus; assay: Antimicrobial activity against Staphylococcus aureus ST239 incubated for 20 hrs by microdilution method; assay type: functional; details: CN79, 20 h; method in brief: as §2
[17] = test system: Staphylococcus aureus; assay: Antimicrobial activity against Staphylococcus aureus ATCC BAA44 incubated for 20 hrs by microdilution method; assay type: functional; details: ATCC BAA44, 20 h; method in brief: as §2
[18] = test system: Staphylococcus aureus; assay: Antimicrobial activity against Staphylococcus aureus HA W231 ST45 incubated for 20 hrs by microdilution method; assay type: functional; details: HA W231 ST45, 20 h; method in brief: as §2
[19] = test system: Staphylococcus aureus; assay: Antimicrobial activity against CA-methicillin-resistant Staphylococcus aureus W47 ST30 incubated for 20 hrs by microdilution method; assay type: functional; details: W47 ST30, 20 h; method in brief: as §2
[20] = test system: Staphylococcus aureus; assay: Antimicrobial activity against CA-methicillin-resistant Staphylococcus aureus W45 ST59 incubated for 20 hrs by microdilution method; details: W45 ST59, 20 h
[21] = test system: Staphylococcus aureus; assay: Antimicrobial activity against CA-methicillin-resistant Staphylococcus aureus W46 ST59 incubated for 20 hrs by microdilution method; details: W46 ST59, 20 h
[22] = test system: Staphylococcus aureus; assay: Antimicrobial activity against Staphylococcus aureus USA300/ST8 incubated for 20 hrs by microdilution method; details: USA300 ST8, 20 h
[23] = test system: Staphylococcus aureus; assay: Antimicrobial activity against Staphylococcus aureus ST22 11B086169 incubated for 20 hrs by microdilution method; assay type: functional; details: ST22 11B086169, 20 h; method in brief: as §2
[24] = test system: Staphylococcus aureus; assay: Antimicrobial activity against CA-methicillin-resistant Staphylococcus aureus W4 ST338 incubated for 20 hrs by microdilution method; assay type: functional; details: W4 ST338, 20 h; method in brief: as §2
[25] = test system: Staphylococcus aureus; assay: Antimicrobial activity against CA-methicillin-resistant Staphylococcus aureus W48 ST217 incubated for 20 hrs by microdilution method; details: W48 ST217, 20 h
[26] = test system: Staphylococcus aureus; assay: Antimicrobial activity against Staphylococcus aureus HA W235 ST5 incubated for 20 hrs by microdilution method; assay type: functional; details: HA W235 ST5, 20 h; method in brief: as §2
[27] = Cytotoxicity against human A549 cells assessed as reduction in cell viability after 48 to 72 hrs by MTT assay; assay type: cell-based
[28] = Cytotoxicity against human HaCaT cells assessed as reduction in cell viability after 48 to 72 hrs by MTT assay; assay type: cell-based
[29] = Therapeutic index, ratio of CC50 for human A549 cells to 1/2 times MIC for Staphylococcus aureus ATCC 25923; assay type: toxicity; details: read-out: TI
[30] = Therapeutic index, ratio of CC50 for human HaCaT cells to 1/2 times MIC for Staphylococcus aureus ATCC 25923; assay type: toxicity; details: read-out: TI

## CC(C)(C)c1ccccc1/N=C/c1cc([N+](=O)[O-])ccc1O
[1]
  inhibition: 16.8%
[2]
  Activity: Active
[3]
  MIC: > 256 µg/mL
[4]
  MIC: 64 µg/mL (≈ 215 µM)
[5]
  MIC: > 256 µg/mL
[6]
  MIC: > 256 µg/mL
[7]
  MIC: 4 µg/mL (≈ 13.4 µM)
[8]
  MIC: 16 µg/mL (≈ 53.6 µM)
[9]
  MIC: > 256 µg/mL

## CC(C)(C)c1cccc(NCc2cc([N+](=O)[O-])ccc2O)c1
[10]
  MIC: 2 µg/mL (≈ 6.66 µM)
[1]
  inhibition: 39.5%
[3]
  MIC: 32 µg/mL (≈ 107 µM)
[4]
  MIC: 8 µg/mL (≈ 26.6 µM)
[5]
  MIC: > 256 µg/mL
[6]
  MIC: > 256 µg/mL
[11]
  MIC: 32 µg/mL (≈ 107 µM)
[12]
  MIC: 16 µg/mL (≈ 53.3 µM)
[13]
  MIC: 1 µg/mL (≈ 3.33 µM)
[14]
  MIC: 16 µg/mL (≈ 53.3 µM)
[15]
  MIC: 16 µg/mL (≈ 53.3 µM)
[16]
  MIC: 8 µg/mL (≈ 26.6 µM)
[17]
  MIC: 8 µg/mL (≈ 26.6 µM)
[18]
  MIC: 8 µg/mL (≈ 26.6 µM)
[19]
  MIC: 4 µg/mL (≈ 13.3 µM)
[20]
  MIC: 8 µg/mL (≈ 26.6 µM)
[21]
  MIC: 8 µg/mL (≈ 26.6 µM)
[22]
  MIC: 8 µg/mL (≈ 26.6 µM)
[23]
  MIC: 8 µg/mL (≈ 26.6 µM)
[24]
  MIC: 4 µg/mL (≈ 13.3 µM)
[25]
  MIC: 4 µg/mL (≈ 13.3 µM)
[26]
  MIC: 4 µg/mL (≈ 13.3 µM)
[27]
  CC50: 18.3 µM
[28]
  CC50: 20.2 µM
[29]
  selectivity ratio: 6
[30]
  selectivity ratio: 6
[7]
  MIC: 2 µg/mL (≈ 6.66 µM)
[8]
  MIC: 4 µg/mL (≈ 13.3 µM)
[9]
  MIC: > 256 µg/mL

## C#Cc1cccc(NCc2cc([N+](=O)[O-])cc(Br)c2O)c1
[10]
  MIC: 2 µg/mL (≈ 5.76 µM)
[1]
  inhibition: 99.6%
[3]
  MIC: 64 µg/mL (≈ 184 µM)
[4]
  MIC: 32 µg/mL (≈ 92.2 µM)
[5]
  MIC: 256 µg/mL (≈ 737 µM)
[6]
  MIC: > 256 µg/mL
[11]
  MIC: 64 µg/mL (≈ 184 µM)
[12]
  MIC: 4 µg/mL (≈ 11.5 µM)
[13]
  MIC: 16 µg/mL (≈ 46.1 µM)
[14]
  MIC: 32 µg/mL (≈ 92.2 µM)
[15]
  MIC: 32 µg/mL (≈ 92.2 µM)
[16]
  MIC: 4 µg/mL (≈ 11.5 µM)
[17]
  MIC: 16 µg/mL (≈ 46.1 µM)
[18]
  MIC: 2 µg/mL (≈ 5.76 µM)
[19]
  MIC: 2 µg/mL (≈ 5.76 µM)
[20]
  MIC: 2 µg/mL (≈ 5.76 µM)
[21]
  MIC: 4 µg/mL (≈ 11.5 µM)
[22]
  MIC: 4 µg/mL (≈ 11.5 µM)
[23]
  MIC: 4 µg/mL (≈ 11.5 µM)
[24]
  MIC: 2 µg/mL (≈ 5.76 µM)
[25]
  MIC: 2 µg/mL (≈ 5.76 µM)
[26]
  MIC: 2 µg/mL (≈ 5.76 µM)
[27]
  CC50: 79.1 µM
[28]
  CC50: 72.2 µM
[29]
  selectivity ratio: 27
[30]
  selectivity ratio: 25
[7]
  MIC: 2 µg/mL (≈ 5.76 µM)
[8]
  MIC: 2 µg/mL (≈ 5.76 µM)
[9]
  MIC: > 256 µg/mL

## CC(C)(C)c1ccc(NCc2cc([N+](=O)[O-])ccc2O)cc1
[10]
  MIC: 4 µg/mL (≈ 13.3 µM)
[1]
  inhibition: 10.8%
[3]
  MIC: > 256 µg/mL
[4]
  MIC: 4 to 8 µg/mL (≈ 13.3 to 26.6 µM)
[5]
  MIC: > 256 µg/mL
[6]
  MIC: > 256 µg/mL
[11]
  MIC: 32 µg/mL (≈ 107 µM)
[12]
  MIC: 4 µg/mL (≈ 13.3 µM)
[13]
  MIC: 8 µg/mL (≈ 26.6 µM)
[14]
  MIC: 16 µg/mL (≈ 53.3 µM)
[15]
  MIC: 16 µg/mL (≈ 53.3 µM)
[16]
  MIC: 4 µg/mL (≈ 13.3 µM)
[17]
  MIC: 4 µg/mL (≈ 13.3 µM)
[18]
  MIC: 4 µg/mL (≈ 13.3 µM)
[19]
  MIC: 4 µg/mL (≈ 13.3 µM)
[20]
  MIC: 4 µg/mL (≈ 13.3 µM)
[21]
  MIC: 4 µg/mL (≈ 13.3 µM)
[22]
  MIC: 4 µg/mL (≈ 13.3 µM)
[23]
  MIC: 4 µg/mL (≈ 13.3 µM)
[24]
  MIC: 4 µg/mL (≈ 13.3 µM)
[25]
  MIC: 8 µg/mL (≈ 26.6 µM)
[26]
  MIC: 4 µg/mL (≈ 13.3 µM)
[27]
  CC50: 37.2 µM
[28]
  CC50: 38.9 µM
[29]
  selectivity ratio: 11
[30]
  selectivity ratio: 12
[7]
  MIC: 2 µg/mL (≈ 6.66 µM)
[8]
  MIC: 4 µg/mL (≈ 13.3 µM)
[9]
  MIC: > 256 µg/mL
